In ChEMBL document CHEMBL1154186, “Synthesis, kinase inhibitory potencies, and in vitro antiproliferative evaluation of new Pim kinase inhibitors” (J Med Chem, 2009):

Tests used:
[1] = target: T1, Mitogen-activated protein kinase 15 (Homo sapiens) (UniProt Q8TD08); experiment: Inhibition of ERK8 assessed as residual enzyme activity at 10 uM relative to untreated control
T1 sequence (whole entry): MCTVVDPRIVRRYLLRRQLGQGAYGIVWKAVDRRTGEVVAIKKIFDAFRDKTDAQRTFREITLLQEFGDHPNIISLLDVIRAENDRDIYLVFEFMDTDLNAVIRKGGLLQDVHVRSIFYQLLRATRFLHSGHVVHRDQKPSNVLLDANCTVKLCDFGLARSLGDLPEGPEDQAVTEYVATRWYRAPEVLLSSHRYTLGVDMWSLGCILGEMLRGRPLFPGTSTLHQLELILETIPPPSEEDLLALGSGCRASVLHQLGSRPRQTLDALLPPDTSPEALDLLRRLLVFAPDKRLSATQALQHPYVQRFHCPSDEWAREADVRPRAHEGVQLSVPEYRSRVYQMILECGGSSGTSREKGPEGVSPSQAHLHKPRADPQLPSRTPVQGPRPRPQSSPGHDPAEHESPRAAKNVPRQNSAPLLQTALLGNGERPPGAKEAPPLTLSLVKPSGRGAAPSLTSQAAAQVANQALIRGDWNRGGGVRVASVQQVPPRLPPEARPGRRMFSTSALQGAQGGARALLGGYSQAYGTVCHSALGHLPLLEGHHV
In short: (§1)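 Radiometric filter-binding assay at 21 °C for 30 min. Mix: 50 mM Tris/HCl pH 7.5, 0.1 mM EGTA, 0.1% 2-mercaptoethanol, 10 mM Mg acetate and [γ-33P]ATP (800 cpm/pmol) at 5 µM. Stopped with orthophosphoric acid and spotted on P81. Compound at 10 µM; activity given as % remaining versus no-inhibitor control, duplicates. Kinases human full-length unless noted.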

[2] = target: Mitogen-activated protein kinase 11 (Homo sapiens) (UniProt Q15759); experiment: Inhibition of P38beta assessed as residual enzyme activity at 10 uM relative to untreated control
In short: (§2)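 Kinases of human origin, except CK1δ, which is rat. Run in 50 mM Tris/HCl pH 7.5, 0.1 mM EGTA, 0.1% 2-mercaptoethanol and 10 mM Mg acetate, with [γ-33P]ATP at 20 µM, 30 min at 21 °C. Acid-stopped and captured on P81 filters. Compound tested at 10 µM; residual % of uninhibited control, duplicate determinations.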

[3] = target: Serine/threonine-protein kinase PLK1 (Homo sapiens) (UniProt P53350); experiment: Inhibition of PLK1 assessed as residual enzyme activity at 10 uM relative to untreated control
In short: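 30 min at 21 °C in the presence of 10 µM inhibitor. Incorporation read after P81 filter capture. Reported as % activity remaining relative to control, duplicates.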

[4] = target: Glycogen synthase kinase-3 beta (Homo sapiens) (UniProt P49841); experiment: Inhibition of GSK3-beta assessed as residual enzyme activity at 10 uM relative to untreated control; in short: as §1
[5] = target: MAP kinase-activated protein kinase 2 (Homo sapiens) (UniProt P49137); experiment: Inhibition of MAPKAPK2 assessed as residual enzyme activity at 10 uM relative to untreated control; in short: as §2
[6] = target: MAP kinase-activated protein kinase 3 (Homo sapiens) (UniProt Q16644); experiment: Inhibition of MAPKAPK3 assessed as residual enzyme activity at 10 uM relative to untreated control; in short: as §2
[7] = Inhibition of AMPK assessed as residual enzyme activity at 10 uM relative to untreated control
In short: (§3)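 Assayed with [γ-33P]ATP at 50 µM and 10 mM Mg acetate in 50 mM Tris/HCl pH 7.5, 0.1 mM EGTA, 0.1% 2-mercaptoethanol, 30 min, 21 °C. Phosphoric acid stop, P81 filter capture. ERK2 and Lck are mouse; AMPK is rat. 10 µM compound; % activity remaining relative to control without inhibitor, duplicates.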

[8] = target: Mitogen-activated protein kinase 3 (Homo sapiens) (UniProt P27361); experiment: Inhibition of ERK1 assessed as residual enzyme activity at 10 uM relative to untreated control; in short: as §1
[9] = target: T2, Serine/threonine-protein kinase Chk1 (Homo sapiens) (UniProt O14757); experiment: Inhibition of CHK1 assessed as residual enzyme activity at 10 uM relative to untreated control; in short: as §2
T2 sequence (whole entry): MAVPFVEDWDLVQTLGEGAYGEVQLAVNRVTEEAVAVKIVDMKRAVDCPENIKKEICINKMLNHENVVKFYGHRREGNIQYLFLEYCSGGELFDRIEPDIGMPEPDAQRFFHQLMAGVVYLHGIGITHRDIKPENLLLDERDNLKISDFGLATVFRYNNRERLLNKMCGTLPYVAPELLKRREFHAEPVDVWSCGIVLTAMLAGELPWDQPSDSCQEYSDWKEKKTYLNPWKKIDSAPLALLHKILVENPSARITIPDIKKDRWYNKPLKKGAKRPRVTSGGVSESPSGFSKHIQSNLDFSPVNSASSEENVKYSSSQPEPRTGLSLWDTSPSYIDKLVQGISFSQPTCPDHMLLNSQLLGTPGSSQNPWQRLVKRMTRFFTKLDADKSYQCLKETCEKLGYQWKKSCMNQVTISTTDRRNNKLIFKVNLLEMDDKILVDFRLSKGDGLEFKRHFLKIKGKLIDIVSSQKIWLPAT

[10] = target: RAC-beta serine/threonine-protein kinase (Homo sapiens) (UniProt P31751); experiment: Inhibition of PKBbeta assessed as residual enzyme activity at 10 uM relative to untreated control; in short: as §3
ERK2 (Mus musculus) = experiment: Inhibition of ERK2 assessed as residual enzyme activity at 10 uM relative to untreated control
[11] = target: T3, Mitogen-activated protein kinase 13 (Homo sapiens) (UniProt O15264); experiment: Inhibition of p38delta assessed as residual enzyme activity at 10 uM relative to untreated control
T3 sequence (whole entry): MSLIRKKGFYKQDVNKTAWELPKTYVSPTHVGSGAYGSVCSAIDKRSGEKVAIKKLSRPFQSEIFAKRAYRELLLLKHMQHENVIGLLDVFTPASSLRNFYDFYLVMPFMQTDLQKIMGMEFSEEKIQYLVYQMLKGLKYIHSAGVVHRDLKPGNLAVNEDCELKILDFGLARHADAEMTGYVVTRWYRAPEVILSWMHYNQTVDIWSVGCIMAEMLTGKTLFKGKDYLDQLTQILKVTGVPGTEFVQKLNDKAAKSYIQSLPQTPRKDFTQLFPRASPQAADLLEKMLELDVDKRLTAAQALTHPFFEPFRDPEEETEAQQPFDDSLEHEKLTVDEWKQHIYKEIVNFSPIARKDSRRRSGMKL
In short: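 p38γ and p38δ MAPK run at 5 µM [γ-33P]ATP, and p38α at 50 µM, each with 10 mM Mg acetate. Buffer 50 mM Tris/HCl pH 7.5, 0.1 mM EGTA, 0.1% 2-mercaptoethanol. 10 µM compound, 30 min at 21 °C. P81 filter capture. Residual activity relative to control, duplicates.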

[12] = test system: MKK1 (Oryctolagus cuniculus); experiment: Inhibition of MKK1 assessed as residual enzyme activity at 10 uM relative to untreated control

MAP kinase-activated protein kinase 3 (Homo sapiens), sequence (Q16644 whole entry, looked up): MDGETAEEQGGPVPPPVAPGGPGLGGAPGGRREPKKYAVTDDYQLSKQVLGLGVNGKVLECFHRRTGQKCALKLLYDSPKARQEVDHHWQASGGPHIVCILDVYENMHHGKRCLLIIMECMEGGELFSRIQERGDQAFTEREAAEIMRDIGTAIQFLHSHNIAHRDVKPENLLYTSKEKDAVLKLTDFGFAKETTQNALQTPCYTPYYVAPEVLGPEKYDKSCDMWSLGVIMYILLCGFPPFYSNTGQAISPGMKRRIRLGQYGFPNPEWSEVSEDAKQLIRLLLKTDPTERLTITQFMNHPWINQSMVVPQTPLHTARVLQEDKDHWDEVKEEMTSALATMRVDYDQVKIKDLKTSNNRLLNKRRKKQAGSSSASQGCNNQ
Mitogen-activated protein kinase 11 (Homo sapiens), sequence (Q15759 whole entry): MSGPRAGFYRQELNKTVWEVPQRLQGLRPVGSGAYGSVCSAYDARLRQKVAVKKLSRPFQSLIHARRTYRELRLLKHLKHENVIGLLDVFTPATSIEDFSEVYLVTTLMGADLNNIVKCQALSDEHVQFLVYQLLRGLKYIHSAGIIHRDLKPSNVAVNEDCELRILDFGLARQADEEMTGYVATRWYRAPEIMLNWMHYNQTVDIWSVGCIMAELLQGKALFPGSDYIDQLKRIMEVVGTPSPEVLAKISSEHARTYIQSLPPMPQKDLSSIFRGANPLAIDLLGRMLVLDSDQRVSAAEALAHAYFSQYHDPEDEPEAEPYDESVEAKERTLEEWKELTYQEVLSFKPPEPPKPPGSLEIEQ
Mitogen-activated protein kinase 3 (Homo sapiens), sequence (P27361 whole entry): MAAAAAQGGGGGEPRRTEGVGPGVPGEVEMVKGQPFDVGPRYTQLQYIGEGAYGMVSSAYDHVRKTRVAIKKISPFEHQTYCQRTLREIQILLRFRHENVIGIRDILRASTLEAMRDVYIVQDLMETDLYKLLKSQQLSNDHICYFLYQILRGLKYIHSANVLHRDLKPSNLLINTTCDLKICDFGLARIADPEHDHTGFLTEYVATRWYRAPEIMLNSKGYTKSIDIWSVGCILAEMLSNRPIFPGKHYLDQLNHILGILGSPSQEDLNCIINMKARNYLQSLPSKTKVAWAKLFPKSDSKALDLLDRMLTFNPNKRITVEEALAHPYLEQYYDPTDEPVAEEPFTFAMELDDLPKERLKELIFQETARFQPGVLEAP
Glycogen synthase kinase-3 beta (Homo sapiens), sequence (P49841 whole entry, looked up): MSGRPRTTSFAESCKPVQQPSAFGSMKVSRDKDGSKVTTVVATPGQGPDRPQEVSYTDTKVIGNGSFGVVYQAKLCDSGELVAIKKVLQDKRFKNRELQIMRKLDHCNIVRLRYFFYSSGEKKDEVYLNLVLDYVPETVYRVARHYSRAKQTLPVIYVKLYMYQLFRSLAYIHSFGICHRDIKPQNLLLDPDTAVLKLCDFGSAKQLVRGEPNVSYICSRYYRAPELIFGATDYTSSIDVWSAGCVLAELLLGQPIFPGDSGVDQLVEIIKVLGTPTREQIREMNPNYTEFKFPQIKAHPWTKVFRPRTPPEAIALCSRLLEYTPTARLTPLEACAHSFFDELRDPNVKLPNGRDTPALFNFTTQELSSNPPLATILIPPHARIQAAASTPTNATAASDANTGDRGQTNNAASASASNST
MAP kinase-activated protein kinase 2 (Homo sapiens), sequence (P49137 whole entry, looked up): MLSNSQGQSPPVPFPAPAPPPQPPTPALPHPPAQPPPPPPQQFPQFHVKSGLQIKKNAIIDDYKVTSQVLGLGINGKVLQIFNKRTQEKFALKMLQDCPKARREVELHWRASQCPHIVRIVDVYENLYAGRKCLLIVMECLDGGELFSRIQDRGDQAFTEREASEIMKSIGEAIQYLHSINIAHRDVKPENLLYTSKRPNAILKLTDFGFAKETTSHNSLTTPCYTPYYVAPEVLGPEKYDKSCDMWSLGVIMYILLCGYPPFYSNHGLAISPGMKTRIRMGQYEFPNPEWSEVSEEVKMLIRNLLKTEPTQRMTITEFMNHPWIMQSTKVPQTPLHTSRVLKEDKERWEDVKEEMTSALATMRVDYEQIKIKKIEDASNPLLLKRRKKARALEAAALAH
Serine/threonine-protein kinase PLK1 (Homo sapiens), sequence (P53350 whole entry): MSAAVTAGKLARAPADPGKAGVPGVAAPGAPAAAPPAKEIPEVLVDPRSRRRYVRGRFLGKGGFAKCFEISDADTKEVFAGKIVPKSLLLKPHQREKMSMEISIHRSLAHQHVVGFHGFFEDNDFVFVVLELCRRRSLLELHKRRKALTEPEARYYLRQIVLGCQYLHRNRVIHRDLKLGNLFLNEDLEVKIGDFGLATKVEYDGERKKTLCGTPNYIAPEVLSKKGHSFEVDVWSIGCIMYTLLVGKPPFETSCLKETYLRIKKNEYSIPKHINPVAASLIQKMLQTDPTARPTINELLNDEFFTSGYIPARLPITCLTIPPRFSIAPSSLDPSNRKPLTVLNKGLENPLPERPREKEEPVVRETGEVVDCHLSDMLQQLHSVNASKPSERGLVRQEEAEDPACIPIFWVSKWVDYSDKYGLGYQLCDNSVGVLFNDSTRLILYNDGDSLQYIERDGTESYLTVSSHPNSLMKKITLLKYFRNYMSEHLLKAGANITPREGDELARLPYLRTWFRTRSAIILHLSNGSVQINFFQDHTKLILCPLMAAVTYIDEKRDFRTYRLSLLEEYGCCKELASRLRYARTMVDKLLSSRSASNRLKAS
RAC-beta serine/threonine-protein kinase (Homo sapiens), sequence (P31751 whole entry): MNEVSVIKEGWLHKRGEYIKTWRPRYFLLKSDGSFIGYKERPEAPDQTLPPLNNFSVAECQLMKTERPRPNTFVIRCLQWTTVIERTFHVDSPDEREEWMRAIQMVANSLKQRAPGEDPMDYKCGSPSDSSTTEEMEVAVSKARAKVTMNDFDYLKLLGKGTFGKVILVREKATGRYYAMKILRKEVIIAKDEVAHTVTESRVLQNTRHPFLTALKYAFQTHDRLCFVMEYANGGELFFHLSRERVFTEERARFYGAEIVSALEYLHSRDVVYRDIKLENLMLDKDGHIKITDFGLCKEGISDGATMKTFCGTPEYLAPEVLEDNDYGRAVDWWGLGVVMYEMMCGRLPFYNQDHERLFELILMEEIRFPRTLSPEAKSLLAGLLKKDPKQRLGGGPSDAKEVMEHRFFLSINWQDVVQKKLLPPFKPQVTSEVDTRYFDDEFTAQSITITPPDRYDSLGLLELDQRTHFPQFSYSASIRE

| Activity [2] [%] | Activity [3] [%] | Activity [4] [%] | Activity [5] [%] | Activity [6] [%] | Activity [7] [%] | Activity [8] [%] | Activity [9] [%] | Activity [10] [%] | Activity (ERK2 (Mus musculus)) [%] | Activity [11] [%] | Activity [12] [%] | SMILES | Activity [1] [%] |
| --- | --- | --- | --- | --- | --- | --- | --- | --- | --- | --- | --- | --- | --- |
| 80 | 91 | 88 | 84 | 69 | 59 | 87 | 97 | 98 |  |  |  | O=Cc1c[nH]c2c1ccc1c3ccccc3[nH]c12 | 20 |
| 91 | 105 | 102 | 95 | 88 | 79 | 97 | 112 | 107 | 100 | 89 | 75 | c1ccc2c(c1)[nH]c1c3cc[nH]c3ccc21 | 47 |
| 100 | 111 | 111 | 118 | 89 | 80 | 108 | 123 | 107 | 94 | 78 | 87 | c1ccc2c(c1)[nH]c1c2ccc2cc[nH]c21 | 55 |
| 96 | 106 | 96 | 95 | 90 | 85 | 95 | 101 | 107 | 94 | 83 | 104 | O=Cc1c[nH]c2ccc3c4ccccc4[nH]c3c12 | 112 |
